Measurements from ChEMBL document CHEMBL1137269, “Identification of substituted 4-aminopiperidines and 3-aminopyrrolidines as potent MCH-R1 antagonists for the treatment of obesity” (Bioorg Med Chem Lett, 2006).

Columns and labels:
[1] = target: T1, Melanin-concentrating hormone receptor 1 (Homo sapiens, UniProt Q99705); assay: Binding activity against human MCH-R1
Summary of the method: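 Whole-cell competition binding in HEK-293 cells overexpressing MCH-R1 (SLC-1). Cells were incubated with varying compound concentrations plus 25 nM europium-labelled MCH, then washed free of unbound label, and residual bound europium-MCH was quantified. Non-specific binding was defined with unlabelled MCH. Values are means of at least two experiments unless indicated otherwise.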

[2] = target: T1, Melanin-concentrating hormone receptor 1; assay: Inhibition of MCH-mediated calcium release by CHO cells expressing human MCH-R1; type: functional, cell-based

T1 sequence (Q99705 whole entry): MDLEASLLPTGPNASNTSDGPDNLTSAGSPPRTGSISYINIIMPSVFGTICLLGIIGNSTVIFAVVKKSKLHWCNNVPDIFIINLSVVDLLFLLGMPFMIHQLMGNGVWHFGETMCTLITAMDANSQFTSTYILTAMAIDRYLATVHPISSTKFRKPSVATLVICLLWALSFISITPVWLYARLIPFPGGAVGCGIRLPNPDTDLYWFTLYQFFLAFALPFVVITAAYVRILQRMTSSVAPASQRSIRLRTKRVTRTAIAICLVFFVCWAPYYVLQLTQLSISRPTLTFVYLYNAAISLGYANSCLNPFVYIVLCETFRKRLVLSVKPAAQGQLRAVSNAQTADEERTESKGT

| Structure (SMILES) | Ki [1] [nM] | IC50 [2] [nM] |
| --- | --- | --- |
| COc1cc(OC)cc(C(=O)NC2CCN(C(C)c3ccc4ccccc4c3)CC2)c1 (centres undefined) | 25 | – |
| COc1cc(OC)cc(C(=O)NC2CCN(Cc3cc4ccccc4n3C)CC2)c1 | 142 | – |
| COc1cccc(C(=O)N[C@@H]2CCN(Cc3ccc4ccccc4c3)C2)c1 | 67 | – |
| COc1cc(OC)cc(C(=O)NC2CC(C)(C)N(Cc3ccc4ccccc4c3)C(C)(C)C2)c1 | > 100000 | – |
| O=C(NC1CCN(Cc2ccc3cc(F)ccc3c2)CC1)c1ccccc1 | 125 | 109 |
| CCOc1cc(OCC)cc(C(=O)NC2CCN(Cc3ccc4ccccc4c3)CC2)c1 | 56 | – |
| COc1cc(C(=O)N[C@@H]2CCN(Cc3ccc4ccccc4c3)C2)ccc1F | 62 | – |
| COc1cc(OC)cc(C(=O)NCCCNCc2ccc3ccccc3c2)c1 | > 100000 | – |
| COc1cc(OC)cc(C(=O)NC2CCN(Cc3ccc4ccccc4c3)CC2)c1 | 27 | 62 |
| COc1cc(OC)cc(C(=O)N[C@H]2CCN(Cc3ccc4ccccc4c3)C2)c1 | 484 | – |
| O=C(NCc1ccc(F)c(F)c1)[C@H]1[C@@H]2CN(Cc3ccc4ccccc4c3)C[C@@H]21 | 40 | – |
| O=C(NC1CCN(Cc2ccc3ccccc3c2)CC1)c1cc(F)c(F)c(F)c1 | 9 | – |
| COc1cc(OC)cc(C(=O)NC2CCN(Cc3ccc4ccccc4n3)CC2)c1 | 625 | – |
| COc1cc(OC)cc(C(=O)NC2CCCN(Cc3ccc4ccccc4c3)C2)c1 (centres undefined) | > 100000 | – |
| COc1cc(OC)cc(C(=O)N(C)C2CCN(Cc3ccc4ccccc4c3)CC2)c1 | 169 | – |
| O=C(NC1CCN(Cc2ccc3ccccc3c2)CC1)c1ccc(Cl)cc1 | 232 | – |
| COc1cc(OC)cc(C(=O)N[C@@H]2CCN(Cc3ccc4ccccc4c3)C[C@H]2C)c1 | 133 | – |
| COc1cc(OC)cc(C(=O)N[C@@H]2CCN(Cc3ccc4ccccc4c3)C2)c1 | 7 | 18 |
| COc1cc(OC)cc(C(=O)NC2CCN(CC[C@H](O)c3ccccc3)CC2)c1 | 505 | – |
| COc1cc(OC)cc(C(=O)NC2(C)CCN(Cc3ccc4ccccc4c3)CC2)c1 | 86 | – |
| O=C(NC1CCN(Cc2ccc3ccccc3c2)CC1)c1cccc(O)c1 | 570 | – |
| O=C(NC1CCN(Cc2ccc3ccccc3c2)CC1)c1ccccc1 | 347 | 948 |

| Structure (SMILES) | Ki [1] [nM] | IC50 [2] [nM] |
| --- | --- | --- |
| COc1cc(OC)cc(C(=O)NC2CCN(Cc3ccc4cc(OC)ccc4c3)CC2)c1 | 99 | – |
| CN(C)c1cccc(C(=O)NC2CCN(Cc3ccc4ccccc4c3)CC2)c1 | 125 | – |
| COc1cc(OC)cc(C(=O)N[C@@H]2CCN(C(C)/C=C/c3ccccc3)C2)c1 (some centres undefined) | 23 | – |
| COc1cc(OC)cc(C(=O)NC2CCN(CCCc3ccccc3)CC2)c1 | > 100000 | – |
| COc1ccc(C(=O)NC2CCN(Cc3ccc4ccccc4c3)CC2)cc1OC | 1000 | – |
| COc1cc(OC)cc(C(=O)N[C@@H]2CCN(C/C=C/c3ccccc3)C2)c1 | 17 | 42 |
| COc1cc(OC)cc(C(=O)NC2CCN(Cc3ccc4cc(F)ccc4c3)CC2)c1 | 32 | – |
| COc1cc(OC)cc(C(=O)N[C@@H]2CCN(Cc3ccccc3)C2)c1 | 8070 | – |
| O=C(NC1CCN(Cc2ccc3ccccc3c2)CC1)c1ccc(F)c(F)c1 | 18 | 52 |
| O=C(NC1CCN(Cc2ccc3ccccc3c2)CC1)c1cc(F)cc(F)c1 | 65 | – |
| O=C(NC1CCN(Cc2ccc3ccccc3c2)CC1)c1ccc(F)cc1 | 36 | – |
| COc1cc(OC)cc(C(=O)N[C@@H]2CCN(C(C)c3ccc4ccccc4c3)C2)c1 (some centres undefined) | 12 | – |
| COc1cc(C(=O)NC2CCN(Cc3ccc4ccccc4c3)CC2)ccc1F | 13 | – |
| COc1cc(OC)cc(C(=O)NC2CCN(C/C=C/c3ccccc3)CC2)c1 | 12 | – |
| O=C(NCc1ccc(F)c(F)c1)[C@@H]1[C@@H]2CN(Cc3ccc4ccccc4c3)C[C@@H]21 | > 100000 | – |
| COc1cccc(C(=O)NC2CCN(Cc3ccc4ccccc4c3)CC2)c1 | 29 | – |
| COc1cc(OC)cc(C(=O)NC2CCN(Cc3ccc(Cl)c(Cl)c3)CC2)c1 | 205 | – |
| COc1cc(C(=O)NC2CCN(Cc3ccc4ccccc4c3)CC2)cc(OC)c1OC | 286 | – |
| COc1cc(OC)cc(C(=O)NC2CCN(CC3CCc4ccccc4C3)CC2)c1 (centres undefined) | 136 | – |
| COc1cc(OC)cc(C(=O)NC2CCN(Cc3ccccc3)CC2)c1 | 302 | – |
| COc1cc(OC)cc(C(=O)N[C@@H]2CCN(Cc3ccc4ccccc4c3)C[C@@H]2C)c1 | 170 | – |
